# Laboratory results published in ChEMBL document CHEMBL1127411, “Chemical and biological evaluation of hydrolysis products of cyclophosphamide” (J Med Chem, 1994).
# The source made the active and inactive calls. No cut-off for these calls is given here.
# Experiments:
# [1] = Lethal dose was evaluated after single intraperitoneal injection in mice; assay type: toxicity, organism-based; conditions: mouse, in vivo, ip
# Procedure, shortened: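 Male CD2F1 mice, 6–8 weeks old, two per dose group, single ip injection. Observed 28 days for lethality and clinical signs of toxicity; approximate LD₅₀ estimated from deaths.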
# [2] = Antitumor efficacy evaluated after single intraperitoneal dose of 68.1 mg/kg on consecutive days; NE = No effect; assay type: functional, organism-based; parameters: dose 68.1 mg/kg
# Procedure, shortened: (§1)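 Male CD2F1 mice, six per group, inoculated ip with 10⁶ freshly harvested P388 cells in 0.2 mL phosphate-buffered saline. Test substance given ip either once on day 1 or daily on days 1–4; controls received solvent. Median survival time recorded per group; increase of life span expressed as percentage of control.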
# [3] = Antitumor efficacy evaluated after single intraperitoneal dose of 215 mg/kg; NE = No effect; assay type: functional, organism-based; parameters: dose 215 mg/kg; procedure, shortened: as §1
# [4] = Antitumor efficacy evaluated after fractionated dose of 4*100 mg/kg; NE = No effect; assay type: functional, organism-based; procedure, shortened: as §1
# [5] = Antitumor efficacy evaluated after single dose of 316 mg/kg; NE = No effect; assay type: functional, organism-based; parameters: dose 316 mg/kg; procedure, shortened: as §1
# [6] = The half life at a pH 1.2; conditions: buffer
# [7] = The half life at a physiological pH
smiles,measurement,setting,value
O=P(O)(O)OCCCNCCNCCCl,LD50,[1],700 mg/kg
same,Efficacy,[2],inactive
same,Efficacy,[3],inactive
O=P1(O)OCCCNCCN1CCCl,Efficacy,[4],inactive
same,LD50,[1],1000 mg/kg
same,Efficacy,[5],inactive
O=P1(N(CCCl)CCCl)NCCCO1 (stereo not given) [CYCLOPHOSPHAMIDE ANHYDROUS],LD50,[1],620 mg/kg
same,half-life,[6],33.6 h
same,half-life,[7],158 h
NCCCOP(=O)(O)O,LD50,[1],1000 mg/kg
